Results on six compounds are retold here after ChEMBL document CHEMBL5244265 (Bioorg Med Chem, 2020).

Assay [1] has as its target T1, Kallikrein-7 (Homo sapiens, UniProt P49862). The assay is described as follows: Inhibition of human recombinant kallikrein 7 (23 to 252 residues) using MCA-RPKPVE-Nval-WRK(Dnp)-NH2 as substrate by fluorescence based analysis. The essentials:
(§1)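 Fluorogenic assay with HNE (MeOSucAAPV-AMC substrate) or human KLK7 ([…] substrate). Test compounds ran as a 10-dose, 3-fold dilution series from 1 μM in duplicate, with controls tested in the same run. Activity was taken from the initial linear slope of the fluorescence increase over time. Results are mean of n = 2, expressed relative to 0.5% DMSO vehicle.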
Target sequence in this assay (P49862 whole entry, the tested form may be a part): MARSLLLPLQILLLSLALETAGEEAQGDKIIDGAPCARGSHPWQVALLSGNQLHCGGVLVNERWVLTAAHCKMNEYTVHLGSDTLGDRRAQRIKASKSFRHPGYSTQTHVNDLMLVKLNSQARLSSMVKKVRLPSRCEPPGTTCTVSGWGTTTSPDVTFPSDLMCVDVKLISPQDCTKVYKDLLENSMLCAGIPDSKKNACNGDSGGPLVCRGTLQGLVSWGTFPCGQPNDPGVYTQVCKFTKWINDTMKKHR

The target of assay [2] is T1, Kallikrein-7. The assay is described as follows: Inhibition of human recombinant kallikrein 7 (23 to 252 residues) using MCA-RPKPVE-Nval-WRK(Dnp)-NH2 as substrate by fluorescence based analysis relative to tutuilamide A. In a few lines:
as §1
Target sequence in this assay (P49862 30-253 limits assumed): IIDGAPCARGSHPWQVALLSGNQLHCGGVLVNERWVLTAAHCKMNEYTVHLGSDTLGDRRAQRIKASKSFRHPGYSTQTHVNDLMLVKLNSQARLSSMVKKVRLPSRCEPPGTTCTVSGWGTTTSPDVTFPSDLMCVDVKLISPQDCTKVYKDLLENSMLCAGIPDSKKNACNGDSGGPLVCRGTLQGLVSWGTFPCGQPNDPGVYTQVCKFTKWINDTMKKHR

Assay [3] addresses T2, Neutrophil elastase (Homo sapiens) (UniProt P08246).
T2 sequence (whole entry): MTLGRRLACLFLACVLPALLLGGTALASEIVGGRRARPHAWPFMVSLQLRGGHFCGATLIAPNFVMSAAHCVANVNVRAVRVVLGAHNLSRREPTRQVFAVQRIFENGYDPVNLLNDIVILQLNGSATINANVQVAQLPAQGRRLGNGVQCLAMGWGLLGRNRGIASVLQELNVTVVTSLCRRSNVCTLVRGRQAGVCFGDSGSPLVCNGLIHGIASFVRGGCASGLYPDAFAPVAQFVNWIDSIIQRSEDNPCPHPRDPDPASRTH
The assay is described as follows: Inhibition of elastase in human neutrophil using N-(OMe-succinyl)-Ala-Ala-Pro-Val-p-nitroanilide as substrate preincubated with enzyme for 15 mins followed by substrate addition and measured every 30s for 30 mins by absorbance based analysis relative to tutuilamide A. Conditions: time 45.0 min. In a few lines:
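Human neutrophil elastase, from a 100 μg/mL enzyme stock in 0.1 M Tris–0.5 M NaCl (pH 7.5), was preincubated with compound at varying doses or DMSO vehicle for 15 min at room temperature in the same buffer. The p-nitroanilide substrate was added from a 2 mM stock, and A405 was read every 30 s for 30 min. Activity was taken as the initial slope, expressed as % of the uninhibited reaction, and IC50 came from dose-response.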

The target in assay [4] is T1, Kallikrein-7. The assay is described as follows: Inhibition of KLK7 (unknown origin). The essentials:
as §1
Target sequence in this assay (P49862 whole entry, the tested form may be a part): as the sequence (P49862 whole entry, the tested form may be a part) above

Assay [5] in a line: Inhibition of Bacillus licheniformis Proteinase A using Z-GPR-AMC as substrate by fluorescence based analysis. In a few lines:
(§2)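 Each enzyme was read as a time course of rising fluorescence from cleavage of its AMC-labelled peptide substrate. The initial linear slope (signal/min) was analysed. Non-human sources: chymotrypsin from bovine pancreas, proteinase A from B. licheniformis, proteinase K from T. album limber.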

The subject of assay [6] is Parengyodontium album. The assay is described as follows: Inhibition of Tritirachium album limber Proteinase K using H-D-CHA -Ala-Arg-AMC.2AcOH as substrate by fluorescence based analysis relative to proteinase K inhibitor. In a few lines:
as §2

A short description of assay [7]: Inhibition of Tritirachium album limber Proteinase K using H-D-CHA -Ala-Arg-AMC.2AcOH as substrate by fluorescence based analysis. Also noted: species or system Parengyodontium album. The essentials: as §2
For assay [8], the target named is T3, Neutrophil elastase (Homo sapiens, UniProt P08246).
T3 sequence (P08246 whole entry): T2 sequence (whole entry)
The assay is described as follows: Inhibition of elastase in human neutrophil using N-(OMe-succinyl)-Ala-Ala-Pro-Val-p-nitroanilide as substrate preincubated with enzyme for 15 mins followed by substrate addition and measured every 30s for 30 mins by absorbance based analysis. In a few lines: (§3)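 HNE stock at 100 μg/mL and substrate stock at 2 mM, both in 0.1 M Tris–0.5 M NaCl pH 7.5. Compound or DMSO was preincubated with enzyme in the same buffer for 15 min at room temperature, then substrate was added. A405 was read every 30 s for 30 min. Activity was taken from the initial slope as a percentage of the uninhibited reaction.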

The target of assay [9] is T3, Neutrophil elastase. The assay is described as follows: Inhibition of elastase in human neutrophil using MeOSuc-AAPV-AMC as substrate by fluorescence based analysis. The class given is cell-based. In a few lines:
as §1

The target in assay [10] is T2, Neutrophil elastase (Homo sapiens). The assay is described as follows: Inhibition of elastase in human neutrophil using MeOSuc-AAPV-AMC as substrate by fluorescence based analysis relative to sivelestat. The class given is cell-based. In a few lines:
as §1

The target in assay [11] is T1, Kallikrein-7. The assay is described as follows: Inhibition of human recombinant kallikrein 7 (23 to 252 residues) using MCA-RPKPVE-Nval-WRK(Dnp)-NH2 as substrate by fluorescence based analysis relative to gabexate mesylate. The essentials:
as §1
Target sequence in this assay (P49862 30-253 limits assumed): as the sequence (P49862 30-253 limits assumed) above

Assay [12] in a line: Inhibition of chymotrypsin in bovine pancreas using Suc-AAPF-AMC as substrate by fluorescence based analysis. In kind it is tissue-based, Bos taurus. The essentials: as §2
For assay [13], the target named is T2, Neutrophil elastase (Homo sapiens). The assay is described as follows: Inhibition of elastase in human neutrophil using N-(OMe-succinyl)-Ala-Ala-Pro-Val-p-nitroanilide as substrate preincubated with enzyme for 15 mins followed by substrate addition and measured every 30s for 30 mins by absorbance based analysis relative to symplostatin 5. Conditions: time 45.0 min. The essentials: as §3

The nature of assay [14]: Inhibition of porcine pancreatic elastase. The arrangement: species or system Sus scrofa.
In assay [15] the target is T2, Neutrophil elastase (Homo sapiens). The assay is described as follows: Inhibition of elastase in human neutrophil using N-(OMe-succinyl)-Ala-Ala-Pro-Val-p-nitroanilide as substrate preincubated with enzyme for 15 mins followed by substrate addition and measured every 30s for 30 mins by absorbance based analysis relative to sivelestat. Conditions: time 45.0 min. The essentials:
as §3

For assay [16], the system named is Bacillus licheniformis. The assay is described as follows: Inhibition of Bacillus licheniformis Proteinase A using Z-GPR-AMC as substrate by fluorescence based analysis relative to leupeptin. The essentials: as §2
A short description of assay [17]: Selectivity ratio of IC50 for chymotrypsin in bovine pancreas to IC50 for human neutrophil elastase.

The term IC50 denotes the concentration that inhibits the measured activity by half. In the case of `CCOC(=O)c1ccc(OC(=O)CCCCCNC(=N)N)cc1`, the 50% inhibitory concentration (IC50) in [1] worked out at 28400 nM.

For the compound `C/C=C1\NC(=O)[C@@H](NC(=O)[C@H](CCC(N)=O)NC(=O)CCCCC)[C@@H](C)OC(=O)[C@H](C(C)C)NC(=O)[C@H](Cc2ccc(O)cc2)N(C)C(=O)[C@H](Cc2ccccc2)N2C(=O)[C@H](CC[C@H]2O)NC1=O` [LYNGBYASTATIN 7], the fold change (FC) in assay [2] turned out to be 1.6; in assay [3] it was 1.5. Besides, the IC50 in [1] turned out to be 3.1 nM.

Compound `CC[C@@H](C)[C@H]1C(=O)N(C)[C@@H](Cc2ccc(O)cc2)C(=O)N[C@H]([C@H](C)CC)C(=O)O[C@H](C)[C@H](NC(=O)[C@H](CCC(N)=O)NC(=O)C(C)C)C(=O)N[C@@H](CC(C)C)C(=O)N[C@H]2CC[C@@H](O)N1C2=O` gave an IC50 in [4] of 1 nM.

Regarding `CC(=O)N[C@@H](CC(C)C)C(=O)N[C@@H](CC(C)C)C(=O)N[C@H](C=O)CCCNC(=N)N` [LEUPEPTIN], the half-inhibitory concentration (IC50) in [5] worked out at 129000 nM.

In the case of `CC[C@H](C)[C@@H]1NC(=O)[C@H](Cc2ccc(OCc3ccn(C)n3)cc2)N(C)C(=O)[C@H]([C@@H](C)CC)N2C(=O)[C@H](CC[C@H]2O)NC(=O)[C@H](CC(C)C)NC(=O)[C@@H](NC(=O)[C@H](CCC(N)=O)NC(=O)C(C)C)[C@@H](C)OC1=O`, 0.2 nM corresponded to half-maximal inhibition in assay [4] (IC50).

For the compound `C/C=C1\NC(=O)[C@@H](NC(=O)[C@@H](NC(=O)[C@H](C)NC(=O)C/C(C)=C/Cl)[C@@H](C)CC)[C@@H](C)OC(=O)[C@H](C(C)C)NC(=O)[C@H](Cc2ccc(O)cc2)N(C)C(=O)[C@H](Cc2ccccc2)N2C(=O)[C@H](CC[C@H]2O)NC1=O`, the fold change (FC) in assay [6] worked out at 15; in assay [10], 5; in [11], 5680; in [13] it was 2.1; in assay [15], 2.9; in assay [16] it was 4000. For the same compound, the half-maximal inhibitory concentration (IC50) was found to be 5 nM in [1]; 12.3 nM in assay [7]; 44 nM in assay [8]; 0.73 nM in [9]; 97.4 nM in assay [12]; 1.2 nM in assay [14]. Moreover, in assay [5], inhibition was half-maximal at 31.3 nM (IC50). In addition, the Ratio IC50 in assay [17] was 100.
